# Data from ChEMBL document CHEMBL1140983, “Pyrazoles and pyrazolines as neural and inducible nitric oxide synthase (nNOS and iNOS) potential inhibitors (III)” (Eur J Med Chem, 2008).
# Molecular target: Nitric oxide synthase 1 (Rattus norvegicus) (UniProt P29476)
# Assay: Inhibition of nNOS in Wistar rat striata assessed as conversion of L-[3H]arginine to L-[3H]citrulline at 1 mM by liquid scintillation spectroscopy
# How it was run: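 Male Wistar rats (200–250 g); fresh striata homogenized in Tris buffer (pH 7.6) with protease inhibitors, spun 1000 g 5 min, supernatant used. Incubation: 25 mM Tris, 1 mM DTT, 30 µM H4-biopterin, 10 µM FAD, 0.1 mM CaCl2, 10 µM L-arginine plus 50 nM L-[3H]-arginine; started with NADPH (0.75 mM final) and compound in DMSO (1 mM final), 37 °C 30 min. Dowex-50W separation; NADPH-omitted blank subtracted; mean ± SEM, three experiments in triplicate.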
# Sequence of Nitric oxide synthase 1 (Rattus norvegicus) (P29476 whole entry): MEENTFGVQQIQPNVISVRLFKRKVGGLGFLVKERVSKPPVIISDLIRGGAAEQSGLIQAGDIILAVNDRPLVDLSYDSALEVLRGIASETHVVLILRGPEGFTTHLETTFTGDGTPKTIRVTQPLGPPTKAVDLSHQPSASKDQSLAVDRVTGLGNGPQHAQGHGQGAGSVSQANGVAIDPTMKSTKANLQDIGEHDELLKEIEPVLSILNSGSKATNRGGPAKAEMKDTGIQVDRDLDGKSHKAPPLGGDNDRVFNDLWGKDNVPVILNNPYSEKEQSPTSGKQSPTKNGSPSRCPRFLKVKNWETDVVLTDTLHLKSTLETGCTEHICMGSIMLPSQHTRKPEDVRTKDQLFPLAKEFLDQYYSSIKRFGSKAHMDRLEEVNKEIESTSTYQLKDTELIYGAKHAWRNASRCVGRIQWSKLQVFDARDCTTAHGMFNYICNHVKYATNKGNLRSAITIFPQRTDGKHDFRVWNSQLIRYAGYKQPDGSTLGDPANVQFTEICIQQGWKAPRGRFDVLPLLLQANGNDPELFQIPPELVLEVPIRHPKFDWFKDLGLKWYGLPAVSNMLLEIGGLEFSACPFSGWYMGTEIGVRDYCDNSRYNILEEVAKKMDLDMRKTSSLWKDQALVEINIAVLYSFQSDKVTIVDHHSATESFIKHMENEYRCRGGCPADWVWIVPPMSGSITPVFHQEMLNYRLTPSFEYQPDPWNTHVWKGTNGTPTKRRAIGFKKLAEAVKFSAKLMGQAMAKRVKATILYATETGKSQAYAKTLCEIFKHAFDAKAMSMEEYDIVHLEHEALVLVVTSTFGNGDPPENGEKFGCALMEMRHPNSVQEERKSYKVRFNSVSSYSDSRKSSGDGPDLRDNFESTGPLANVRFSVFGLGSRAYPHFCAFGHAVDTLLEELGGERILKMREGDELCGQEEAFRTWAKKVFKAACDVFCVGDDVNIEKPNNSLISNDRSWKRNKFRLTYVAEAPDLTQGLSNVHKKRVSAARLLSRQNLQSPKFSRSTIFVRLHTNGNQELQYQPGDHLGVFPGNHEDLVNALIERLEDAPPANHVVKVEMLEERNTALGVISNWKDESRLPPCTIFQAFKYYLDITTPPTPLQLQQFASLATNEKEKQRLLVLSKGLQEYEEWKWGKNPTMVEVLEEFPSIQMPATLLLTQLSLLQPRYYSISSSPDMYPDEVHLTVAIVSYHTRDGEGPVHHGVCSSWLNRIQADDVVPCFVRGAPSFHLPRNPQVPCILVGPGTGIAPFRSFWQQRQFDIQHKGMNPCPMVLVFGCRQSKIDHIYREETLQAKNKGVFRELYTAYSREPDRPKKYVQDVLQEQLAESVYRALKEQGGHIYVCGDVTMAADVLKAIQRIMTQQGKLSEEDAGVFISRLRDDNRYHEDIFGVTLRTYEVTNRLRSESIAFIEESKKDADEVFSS
row,Compound,inhibition [%]
1,CCOC(=O)C1CC(C(=O)c2cc(Cl)ccc2N)=NN1Cc1ccccc1 (stereo not drawn),18.3
2,CCCCn1nc(C(=O)c2cc(Cl)ccc2N)cc1C(=O)OCC,7.8
3,CCOC(=O)c1cc(C(=O)c2ccccc2N)nn1Cc1ccccc1,21.9
4,CCOC(=O)C1CC(C(=O)c2ccccc2N)=NN1CC (stereo not drawn),22.1
5,CCOC(=O)c1cc(C(=O)c2cc(Cl)ccc2N)nn1Cc1ccccc1,2.7
6,CCOC(=O)C1CC(C(=O)c2cc(OC)ccc2N)=NN1CC (stereo not drawn),1.7
7,CCOC(=O)c1cc(C(=O)c2cc(OC)ccc2N)nn1Cc1ccccc1,19.4
8,CCCCn1nc(C(=O)c2ccccc2N)cc1C(=O)OCC,21.9
9,CCCCn1nc(C(=O)c2cc(OC)ccc2N)cc1C(=O)OCC,26.2
10,CCCCN1N=C(C(=O)c2cc(OC)ccc2N)CC1C(=O)OCC (stereo not drawn),-10
11,CCOC(=O)C1CC(C(=O)c2cc(Cl)ccc2N)=NN1 (stereo not drawn),32.1
12,CCOC(=O)C1CC(C(=O)c2cc(Cl)ccc2N)=NN1C (stereo not drawn),1.3
13,CCOC(=O)C1CC(C(=O)c2ccccc2N)=NN1C (stereo not drawn),-9.8
14,CCOC(=O)C1CC(C(=O)c2cc(OC)ccc2N)=NN1C (stereo not drawn),-7.8
15,CCOC(=O)c1cc(C(=O)c2cc(Cl)ccc2N)nn1CC,35.5
16,CCOC(=O)c1cc(C(=O)c2ccccc2N)nn1CC,39.5
17,CCOC(=O)c1cc(C(=O)c2cc(Cl)ccc2N)nn1C,14.5
18,CCOC(=O)C1CC(C(=O)c2cc(OC)ccc2N)=NN1Cc1ccccc1 (stereo not drawn),9.3
19,CCCCN1N=C(C(=O)c2ccccc2N)CC1C(=O)OCC (stereo not drawn),29.6
20,CCOC(=O)c1cc(C(=O)c2cc(Cl)ccc2N)n[nH]1,40.2
21,CCOC(=O)C1CC(C(=O)c2cc(Cl)ccc2N)=NN1CC (stereo not drawn),41.5
22,CCOC(=O)C1CC(C(=O)c2ccccc2N)=NN1Cc1ccccc1 (stereo not drawn),28.4
23,CCCCN1N=C(C(=O)c2cc(Cl)ccc2N)CC1C(=O)OCC (stereo not drawn),38.5
24,CCOC(=O)c1cc(C(=O)c2cc(OC)ccc2N)nn1CC,20.3

# Molecular target: Nitric oxide synthase, inducible (Rattus norvegicus) (UniProt Q06518)
# Sequence (Q06518 whole entry): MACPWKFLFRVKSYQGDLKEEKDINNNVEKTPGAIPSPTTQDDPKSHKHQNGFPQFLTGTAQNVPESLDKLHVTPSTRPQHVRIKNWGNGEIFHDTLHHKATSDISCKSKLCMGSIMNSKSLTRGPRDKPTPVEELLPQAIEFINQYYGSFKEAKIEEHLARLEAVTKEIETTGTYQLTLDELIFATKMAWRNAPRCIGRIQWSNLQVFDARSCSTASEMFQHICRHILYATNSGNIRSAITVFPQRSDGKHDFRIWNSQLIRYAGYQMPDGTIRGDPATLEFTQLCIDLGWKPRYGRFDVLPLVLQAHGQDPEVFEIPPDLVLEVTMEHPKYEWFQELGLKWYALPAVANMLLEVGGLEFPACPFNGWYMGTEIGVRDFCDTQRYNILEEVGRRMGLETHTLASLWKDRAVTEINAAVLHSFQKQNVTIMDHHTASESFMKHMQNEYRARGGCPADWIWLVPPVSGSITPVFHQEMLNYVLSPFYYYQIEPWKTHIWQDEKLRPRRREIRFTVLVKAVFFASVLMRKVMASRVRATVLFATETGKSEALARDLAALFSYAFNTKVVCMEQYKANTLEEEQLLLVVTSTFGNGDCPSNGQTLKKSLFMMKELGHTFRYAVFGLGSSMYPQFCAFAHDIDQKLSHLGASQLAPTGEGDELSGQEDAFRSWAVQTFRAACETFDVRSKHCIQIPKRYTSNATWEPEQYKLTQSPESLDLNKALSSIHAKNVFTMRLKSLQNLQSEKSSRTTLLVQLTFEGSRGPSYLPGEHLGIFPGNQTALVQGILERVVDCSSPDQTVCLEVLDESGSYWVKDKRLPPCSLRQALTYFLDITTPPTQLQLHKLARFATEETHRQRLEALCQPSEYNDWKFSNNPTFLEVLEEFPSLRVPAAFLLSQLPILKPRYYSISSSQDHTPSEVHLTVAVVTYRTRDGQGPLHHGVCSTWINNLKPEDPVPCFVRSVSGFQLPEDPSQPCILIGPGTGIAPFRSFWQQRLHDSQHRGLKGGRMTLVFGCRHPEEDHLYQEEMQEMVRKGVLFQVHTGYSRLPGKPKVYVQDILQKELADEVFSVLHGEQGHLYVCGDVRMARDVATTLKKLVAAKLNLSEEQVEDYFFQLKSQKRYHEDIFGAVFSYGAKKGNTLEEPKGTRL
# Assay: Inhibition of iNOS in LPS-induced rat lungs assessed as conversion of L-[3H]arginine to L-[3H]citrulline at 1 mM by liquid scintillation spectroscopy
# How it was run: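 iNOS induced by LPS 20 mg/kg i.v. in rats; lungs taken 8 h later, homogenized in ice-cold Tris buffer (pH 7.6) with protease inhibitors, then incubated with 10 mM EDTA to remove nNOS activity. Activity read as [3H]-citrulline from L-[3H]-arginine by the striatal-assay procedure, compound at 1 mM final, 37 °C 30 min; mean ± SEM, three experiments in triplicate.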
row,Compound,inhibition [%]
1,CCOC(=O)C1CC(C(=O)c2cc(Cl)ccc2N)=NN1Cc1ccccc1 (stereo not drawn),17.3
2,CCCCn1nc(C(=O)c2cc(Cl)ccc2N)cc1C(=O)OCC,18.7
3,CCOC(=O)c1cc(C(=O)c2ccccc2N)nn1Cc1ccccc1,13.5
4,CCOC(=O)C1CC(C(=O)c2ccccc2N)=NN1CC (stereo not drawn),-1.5
5,CCOC(=O)c1cc(C(=O)c2cc(Cl)ccc2N)nn1Cc1ccccc1,50.4
6,CCOC(=O)C1CC(C(=O)c2cc(OC)ccc2N)=NN1CC (stereo not drawn),17.1
7,CCOC(=O)c1cc(C(=O)c2cc(OC)ccc2N)nn1Cc1ccccc1,30.5
8,CCCCn1nc(C(=O)c2ccccc2N)cc1C(=O)OCC,5.4
9,CCCCn1nc(C(=O)c2cc(OC)ccc2N)cc1C(=O)OCC,20.5
10,CCCCN1N=C(C(=O)c2cc(OC)ccc2N)CC1C(=O)OCC (stereo not drawn),18.6
11,CCOC(=O)C1CC(C(=O)c2cc(Cl)ccc2N)=NN1 (stereo not drawn),19.1
12,CCOC(=O)C1CC(C(=O)c2cc(Cl)ccc2N)=NN1C (stereo not drawn),22.9
13,CCOC(=O)C1CC(C(=O)c2ccccc2N)=NN1C (stereo not drawn),12.7
14,CCOC(=O)C1CC(C(=O)c2cc(OC)ccc2N)=NN1C (stereo not drawn),0.6
15,CCOC(=O)c1cc(C(=O)c2cc(Cl)ccc2N)nn1CC,27.5
16,CCOC(=O)c1cc(C(=O)c2ccccc2N)nn1CC,12.5
17,CCOC(=O)c1cc(C(=O)c2cc(Cl)ccc2N)nn1C,7.3
18,CCOC(=O)C1CC(C(=O)c2cc(OC)ccc2N)=NN1Cc1ccccc1 (stereo not drawn),10.5
19,CCCCN1N=C(C(=O)c2ccccc2N)CC1C(=O)OCC (stereo not drawn),12.2
20,CCOC(=O)c1cc(C(=O)c2cc(Cl)ccc2N)n[nH]1,12.8
21,CCOC(=O)C1CC(C(=O)c2cc(Cl)ccc2N)=NN1CC (stereo not drawn),14.7
22,CCOC(=O)C1CC(C(=O)c2ccccc2N)=NN1Cc1ccccc1 (stereo not drawn),9.4
23,CCCCN1N=C(C(=O)c2cc(Cl)ccc2N)CC1C(=O)OCC (stereo not drawn),10.5
24,CCOC(=O)c1cc(C(=O)c2cc(OC)ccc2N)nn1CC,24.6
